# Results: ChEMBL document CHEMBL1124947, “Cationic antiprotozoal drugs. Trypanocidal activity of 2-(4'-formylphenyl)imidazo[1,2-a]pyridinium guanylhydrazones and related derivatives of quaternary heteroaromatic compounds” (J Med Chem, 1990)
# Columns and labels:
# Format in all cases: functional
# Mus musculus [1] = assay: Trypanocidal Activity at I.C.E. value 0.44 when administered subcutaneously.
# How it was run: (§1)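 Blood-stage T. rhodesiense infection came from a standard inoculum lethal to all untreated mice. Drug was given by subcutaneous injection to groups of five mice. Survival beyond 30 days counted as cure. […] Sub-curative doses scored 0, and data were normalized at each dose.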
# Mus musculus [2] = assay: Trypanocidal Activity at I.C.E. value 0.25 when administered perorally.
# [3] = system: Trypanosoma brucei rhodesiense; assay: In Vitro measurement of inhibition of leucine uptake in cell culture of Trypanosoma rhodesiense; settings: read-out: ID50 (the source's name)
# How it was run: (§2)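 Trypanosomes harvested from infected rats, cultured 3 h with several concentrations of drug, usually 0.1–100 µg/mL. Radiolabeled L-leucine uptake measured. ID50 is the concentration in µg/mL giving 50% inhibition of incorporation.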
# Mus musculus [4] = assay: Trypanocidal Activity at I.C.E. value 0.45 when administered subcutaneously.; how it was run: as §1
# Mus musculus [5] = assay: Trypanocidal Activity at I.C.E. value 0.42 when administered perorally.
# [6] = system: Trypanosoma brucei rhodesiense; assay: In Vitro measurement of inhibition of thymidine uptake in cell culture of Trypanosoma rhodesiense; settings: read-out: ID50 (the source's name)
# How it was run: (§3)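 Parasites harvested from infected rats and incubated 3 h across a drug concentration series, usually 0.1–100 µg/mL. Incorporation of radiolabeled thymidine measured. ID50 is the concentration (µg/mL) producing 50% inhibition.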
# Mus musculus [7] = assay: Trypanocidal Activity at I.C.E. value 0.44 when administered perorally.
# Mus musculus [8] = assay: Trypanocidal Activity at I.C.E. value 0.90 when administered subcutaneously.
# [9] = system: Trypanosoma brucei rhodesiense; assay: In Vitro measurement of inhibition of thymidine uptake in cell culture of Trypanosoma rhodesiense.; settings: read-out: ID50 (the source's name); how it was run: as §3
# Mus musculus [10] = assay: Trypanocidal Activity at I.C.E. value 0.39 when administered subcutaneously.; how it was run: as §1
# Mus musculus [11] = assay: Trypanocidal Activity at I.C.E. value 0.64 when administered perorally.
# [12] = system: Trypanosoma brucei rhodesiense; assay: In Vitro measurement of inhibition of Leucine uptake in cell culture of Trypanosoma rhodesiense.; settings: read-out: ID50 (the source's name); how it was run: as §2
# Mus musculus [13] = assay: Trypanocidal Activity at I.C.E. value 0.80 when administered subcutaneously.
# How it was run: (§4)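 Mice, in groups of five per dose, were given a standard inoculum of blood-stage T. rhodesiense that is lethal to all untreated controls, then dosed subcutaneously. Usually 11 dose levels were used (2^n × 0.42 mg/kg).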
# Mus musculus [14] = assay: Trypanocidal Activity at I.C.E. value 0.32 when administered perorally.
# Mus musculus [15] = assay: Trypanocidal Activity at I.C.E. value 0.71 when administered subcutaneously.; how it was run: as §4
# Mus musculus [16] = assay: Trypanocidal Activity at I.C.E. value 0.24 when administered subcutaneously; how it was run: as §1
# Mus musculus [17] = assay: Trypanocidal Activity at I.C.E. value 0.61 when administered subcutaneously.; how it was run: as §4
# Mus musculus [18] = assay: Trypanocidal Activity at I.C.E. value 0.35 when administered subcutaneously.; how it was run: as §1
# [19] = system: Trypanosoma brucei rhodesiense; assay: In Vitro measurement of inhibition of leucine uptake in cell culture of Trypanosoma rhodesiense.; settings: read-out: ID50 (the source's name); how it was run: as §2
# Mus musculus [20] = assay: Trypanocidal Activity at I.C.E. value 0.59 when administered subcutaneously.; how it was run: as §4
# Mus musculus [21] = assay: Trypanocidal Activity at I.C.E. value 0.23 when administered perorally.
# Mus musculus [22] = assay: Trypanocidal Activity at I.C.E. value 0.50 when administered perorally.
structure (smiles),measurement,setting,value
Br.CC/N=C(\NCC)N/N=C/c1ccc(OCc2cn3ccccc3[n+]2C)cc1.[Br-],CD50,Mus musculus [1],0.8 mg/kg
same,CD50,Mus musculus [2],106 mg/kg
C[n+]1cccc(COc2ccc(/C=N/NC(=N)N)cc2)c1.Cc1ccc(S(=O)(=O)O)cc1.Cc1ccc(S(=O)(=O)[O-])cc1,IC50,[3],> 10 µg/mL
same,CD50,Mus musculus [4],0.8 mg/kg
same,CD50,Mus musculus [5],26 mg/kg
same,IC50,[6],1.8 µg/mL
Br.Cc1cccc2n1cc(/C=C/c1ccc(/C=N/NC(=N)N3CCCC3)cc1)[n+]2C.[Br-],CD50,Mus musculus [7],53 mg/kg
same,CD50,Mus musculus [8],0.4 mg/kg
Br.C[n+]1c(-c2ccc(/C=N/NC(=N)N3CCCC3)cc2)cn2ccccc21.[Br-],IC50,[9],0.6 µg/mL
same,CD50,Mus musculus [10],0.06 mg/kg
same,CD50,Mus musculus [11],6.6 mg/kg
same,IC50,[12],0.6 µg/mL
Br.CC/N=C(\NCC)N/N=C/c1ccc(/C=C/c2cn3ccccc3[n+]2C)cc1.[Br-],CD50,Mus musculus [13],0.4 mg/kg
Br.CCCCNC(=N)N/N=C/c1ccc(-c2cn3ccc(C)cc3[n+]2C)cc1.[Br-],CD50,Mus musculus [14],26 mg/kg
same,CD50,Mus musculus [15],0.4 mg/kg
Br.C/N=C(/N/N=C/c1ccc(-c2cn3ccccc3[n+]2C)cc1)SC.[Br-],CD50,Mus musculus [16],26 mg/kg
CCNC(=N)N/N=C/c1ccc(/C=C/c2n(C)cc[n+]2C)cc1.Cc1ccc(S(=O)(=O)O)cc1.Cc1ccc(S(=O)(=O)[O-])cc1,CD50,Mus musculus [17],0.11 mg/kg
Br.CCN(CC)C(=N)N/N=C/c1ccc(-c2cn3ccccc3[n+]2C)cc1.[Br-],CD50,Mus musculus [18],0.2 mg/kg
same,IC50,[9],1.1 µg/mL
same,IC50,[19],1 µg/mL
Br.Cn1c[n+](Cc2ccc(/C=N/NC3=NCCCN3)cc2)c2ccccc21.[Br-],CD50,Mus musculus [20],1.6 mg/kg
same,CD50,Mus musculus [21],106 mg/kg
C[n+]1c(-c2ccc(/C=N/NC(=N)N)cc2)cn2cc(Cl)ccc21.Cc1ccc(S(=O)(=O)O)cc1.Cc1ccc(S(=O)(=O)[O-])cc1,CD50,Mus musculus [10],1.6 mg/kg
same,CD50,Mus musculus [22],13 mg/kg
